{"source": "PubChem BioAssay AID602138", "about": "(Broad Institute, 2011)", "assay": "cholesterol efflux inhibition via mutant SR-BI C384S, dose response, mechanism study for SR-BI HDL uptake inhibitor project, cell-based, ldlA CHO, [3H]cholesterol, dry powder (AID 602138)", "details": "ldlA CHO cells mSR-BI C384S, [3H]cholesterol efflux to HDL; at 25 µM (top of the series)", "method_in_brief": "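Dosing: compound in assay medium with 0.5% DMSO / System: Cys384S SR-BI mutant ldlA CHO cells / Measured by: scintillation counting, medium and lysate / Times: 1 h compound pre-exposure at 37 °C, 2 h efflux / Probe or stimulus: HDL, 100 µg/mL final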", "note": "Calls of active or inactive are those of the source. The rule behind the calls is not given here.", "data": [{"compound": "COCC(=O)N1CCc2cc(-c3csc(NC(=O)c4cc(OC)cc(OC)c4)n3)ccc21", "values": [{"measurement": "efflux, lower = inhibition", "result": "6.26% (active)"}]}, {"compound": "C[C@H](C(=O)NC1CCCC1)N(C(=O)Cn1nnc(-c2ccc3c(c2)OCO3)n1)C1CCCCC1", "values": [{"measurement": "efflux, lower = inhibition", "result": "5.73% (active)"}]}]}
